Where two headings read alike, the source gives them in different places.
What was measured:
[1] = assay type: in vivo; settings: rat, after BIA 10‐2474 10 mg·kg^−1 p.o.
[2] = target: T1, rat brain fatty acid amide hydrolase (FAAH) (Rattus norvegicus, UniProt P97612); assay type: biochemical; settings: read-out: IC50 [95% CI]
T1 sequence (P97612 1-579): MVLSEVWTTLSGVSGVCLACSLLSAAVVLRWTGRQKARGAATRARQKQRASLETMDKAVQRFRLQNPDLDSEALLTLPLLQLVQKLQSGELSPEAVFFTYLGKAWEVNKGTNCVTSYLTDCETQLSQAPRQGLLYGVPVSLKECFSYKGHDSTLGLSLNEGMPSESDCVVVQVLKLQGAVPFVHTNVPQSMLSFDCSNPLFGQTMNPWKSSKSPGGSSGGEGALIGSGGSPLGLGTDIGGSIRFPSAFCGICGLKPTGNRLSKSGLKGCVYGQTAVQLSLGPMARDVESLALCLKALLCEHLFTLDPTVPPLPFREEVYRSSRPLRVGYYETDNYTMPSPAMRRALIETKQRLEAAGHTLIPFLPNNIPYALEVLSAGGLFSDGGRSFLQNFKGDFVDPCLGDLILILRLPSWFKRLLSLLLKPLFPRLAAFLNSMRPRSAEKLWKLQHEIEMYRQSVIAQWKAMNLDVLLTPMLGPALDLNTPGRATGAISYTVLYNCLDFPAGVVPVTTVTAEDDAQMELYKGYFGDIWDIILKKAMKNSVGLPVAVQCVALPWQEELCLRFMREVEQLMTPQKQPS
In short: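 Rat brain membranes from Wistar rats, 10 μg protein, in 1 mM EDTA, 10 mM Tris, pH 7.6. Test compound at 1 nM–10 μM, pre-incubated with enzyme 5–60 min, or reaction started with enzyme when not pre-incubated. Substrate 2 μM AEA + 5 nM 3H‑AEA + 0.1% fatty acid-free BSA, 30 min at room temperature with agitation. Charcoal stop; supernatant 3H‑ethanolamine counted. Blank and vehicle controls; IC50 from normalized variable-slope sigmoidal fit.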

[3] = target: T2, rat brain fatty acid amide hydrolase (Rattus norvegicus, UniProt P97612); experiment: FAAH progression curves, kinetic constants k obs and k inact/K I; assay type: biochemical; settings: inhibition of rat brain FAAH, 37°C
T2 sequence (P97612 1-579): T1 sequence (P97612 1-579)

[4] = target: T3, human recombinant fatty acid amide hydrolase (FAAH) (Homo sapiens, UniProt O00519); experiment: FAAH activity in intact COS‐hFAAH cells; assay type: cell-based; settings: for IC50: read-out: IC50 [95% CI]
T3 sequence (O00519 1-579): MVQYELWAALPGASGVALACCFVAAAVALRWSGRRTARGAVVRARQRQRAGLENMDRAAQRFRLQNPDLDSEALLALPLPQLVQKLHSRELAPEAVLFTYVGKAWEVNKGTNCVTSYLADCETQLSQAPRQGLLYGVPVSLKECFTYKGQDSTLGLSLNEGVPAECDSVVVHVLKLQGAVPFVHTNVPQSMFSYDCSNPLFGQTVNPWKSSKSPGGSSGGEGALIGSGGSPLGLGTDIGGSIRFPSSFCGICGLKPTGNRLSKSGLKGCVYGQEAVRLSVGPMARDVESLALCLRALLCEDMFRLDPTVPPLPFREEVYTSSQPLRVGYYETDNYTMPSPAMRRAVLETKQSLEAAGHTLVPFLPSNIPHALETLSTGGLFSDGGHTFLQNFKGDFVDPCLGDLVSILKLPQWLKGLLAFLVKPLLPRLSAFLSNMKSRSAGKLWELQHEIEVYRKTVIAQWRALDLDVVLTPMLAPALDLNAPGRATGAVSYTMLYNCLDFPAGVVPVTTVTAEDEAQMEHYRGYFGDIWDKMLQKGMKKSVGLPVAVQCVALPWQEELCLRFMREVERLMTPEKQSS

COS‐hFAAH cells = experiment: Quantification of compounds in COS‐hFAAH supernatant, cell lysates and medium; assay type: in vitro ADME; settings: 1, 3 and 24 hr
[5] = Protein binding to cell homogenates; assay type: in vitro ADME; settings: 500 μg·ml^−1 of protein
[6] = target: T4, mouse liver fatty acid amide hydrolase (FAAH) (Mus musculus, UniProt O08914); experiment: Ex vivo FAAH activity in mouse liver after oral administration; settings: 0.1 mg·kg^−1 p.o., 1 hr after dosing
T4 sequence (O08914 1-579): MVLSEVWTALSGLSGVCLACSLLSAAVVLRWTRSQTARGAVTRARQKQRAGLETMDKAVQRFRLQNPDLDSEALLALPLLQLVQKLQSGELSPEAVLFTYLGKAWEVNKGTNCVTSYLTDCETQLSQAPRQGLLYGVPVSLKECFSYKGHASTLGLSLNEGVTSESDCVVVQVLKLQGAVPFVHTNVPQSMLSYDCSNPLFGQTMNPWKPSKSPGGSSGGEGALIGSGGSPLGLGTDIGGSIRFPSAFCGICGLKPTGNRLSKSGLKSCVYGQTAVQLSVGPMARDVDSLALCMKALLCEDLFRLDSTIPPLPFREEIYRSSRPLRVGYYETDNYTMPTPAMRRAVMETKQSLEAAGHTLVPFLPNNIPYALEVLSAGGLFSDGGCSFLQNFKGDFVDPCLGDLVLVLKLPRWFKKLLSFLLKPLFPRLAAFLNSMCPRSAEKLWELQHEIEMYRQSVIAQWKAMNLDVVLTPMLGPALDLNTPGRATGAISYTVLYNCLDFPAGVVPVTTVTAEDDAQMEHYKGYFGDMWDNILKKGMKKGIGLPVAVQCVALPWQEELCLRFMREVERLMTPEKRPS
In short: (§1)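 Liver and half-brain were collected into FAAH membrane buffer (3 mM MgCl2, 1 mM EDTA, 50 mM Tris HCl, pH 7.4) and stored at −20°C. Homogenates (15 μg protein brain, 5 μg liver) were pre-incubated 15 min at 37°C. AEA + 3H‑AEA + BSA was added for 10 min (brain) or 7 min (liver), then charcoal. Scintillation counting gave % remaining activity versus controls after blank subtraction.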

[7] = target: T5, mouse brain fatty acid amide hydrolase (FAAH) (Mus musculus, UniProt O08914); experiment: Ex vivo FAAH activity in mouse brain after oral administration; settings: 0.1 mg·kg^−1 p.o., 1 hr after dosing
T5 sequence (O08914 1-579): T4 sequence (O08914 1-579)
In short: as §1

[8] = tested on: brain fatty acid amides (AEA, PEA, OEA); experiment: Fatty acid amides; assay type: in vivo; settings: mouse brain, 8 hr
In short: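 Frozen brains were thawed at 4°C and weighed. Each sample was extracted with chloroform:MeOH (2:1) plus 0.1 M phosphate buffer, pH 5.6. Deuterated internal standards were spiked in: AEA‑d8, PEA‑d4 and OEA‑d2 for the fatty acid amides, and 2‑AG‑d8 for 2‑AG.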

[9] = tested on: 229 assays for receptors, enzymes, transporters, ion channels, hormones, growth factors and inflammatory mediators; assay type: binding; settings: 10 and 50 μM
[10] = target: T6, fatty acid amide hydrolase (Rattus norvegicus, UniProt P97612); experiment: Gel‐based competitive ABPP in vitro, TAMRA‐FP probe, rat brain fractions; assay type: biochemical; settings: 1 hr
T6 sequence (P97612 1-579): T1 sequence (P97612 1-579)
In short: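 Rat brain membrane and soluble protein extracts (200 μg) were incubated 1 hr at room temperature with test compound at 1 nM–100 μM, DMSO vehicle or PMSF 3 mM. Active serine hydrolases were then labelled with TAMRA‑FP probe (2 μM final) for 1 hr at room temperature. Bands were visualized by in-gel fluorescence.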

Structure (SMILES): CN(C(=O)n1cnc(-c2cccnc2)c1)[C@H]1CC[C@H](O)CC1 [BIA 10‐2631, N‐((1R,4R)‐4‐hydroxycyclohexyl)‐N‐methyl‐4‐(pyridin‐3‐yl)‐1H‐imidazole‐1‐carboxamide]
- brain levels at all time points measured [1]: below the limit of quantification

Structure (SMILES): CN(C(=O)n1cnc(-c2ccc[n+]([O-])c2)c1)[C@H]1CC[C@H](O)CC1 [BIA 10‐2639, 3‐(1‐(((1R,4R)‐4‐hydroxycyclohexyl)(methyl)carbamoyl)‐1H‐imidazol‐4‐yl)pyridine 1‐oxide]
- brain levels at all time points measured [1]: below the limit of quantification

Structure (SMILES): O=C(Nc1cnccc1Cl)N1CCN(Cc2ccc3c(c2)OC(F)(F)O3)CC1 [JNJ‐42165279]
- IC50 ([2]; pre‐incubation 0 min): 472 nM
- IC50 ([2]; pre‐incubation 5 min): 365 nM
- IC50 ([2]; pre‐incubation 15 min): 272 nM
- IC50 ([2]; pre‐incubation 30 min): 221 nM
- IC50 ([2]; pre‐incubation 45 min): 161 nM
- IC50 ([2]; pre‐incubation 60 min): 94.3 nM
- k inact/K I [3]: 5,092 M·s^−1
- inhibition level above 30 nM ([4]; 1‐ and 3‐hr periods): around 50%
- IC50 ([4]; incubation 1 hr): 26.2 nM
- IC50 ([4]; incubation 3 hr): 25.1 nM
- IC50 ([4]; incubation 24 hr): 41.5 nM
- detection in cell lysates (COS‐hFAAH cells): undetectable
- stability in cellular media over time (COS‐hFAAH cells): stable
- mean % free fraction ± SD [5]: 64.3 ± 4.0%
- inhibition of liver FAAH [6]: 25.5%
- inhibition of brain FAAH [7]: 19.2%
- AEA ([8]; 1 mg·kg^−1 p.o.): 89.0 ± 20.6 % of control
- OEA ([8]; 1 mg·kg^−1 p.o.): 114.9 ± 13.36 % of control
- PEA ([8]; 1 mg·kg^−1 p.o.): 123.4 ± 11.2 % of control
- AEA ([8]; 3 mg·kg^−1 p.o.): 83.6 ± 9.1 % of control
- OEA ([8]; 3 mg·kg^−1 p.o.): 121.7 ± 10.2 % of control
- PEA ([8]; 3 mg·kg^−1 p.o.): 138.3 ± 19.4 % of control
- AEA ([8]; 10 mg·kg^−1 p.o.): 86.5 ± 4.8 % of control
- OEA ([8]; 10 mg·kg^−1 p.o.): 147.3 ± 13.8 % of control
- PEA ([8]; 10 mg·kg^−1 p.o.): 205.6 ± 37.0 % of control
- AEA ([8]; 30 mg·kg^−1 p.o.): 95.5 ± 2.5 % of control
- OEA ([8]; 30 mg·kg^−1 p.o.): 234.9 ± 46.8 % of control
- PEA ([8]; 30 mg·kg^−1 p.o.): 382.2 ± 103.5 % of control
- off‐target activity at the sites studied [9]: some weak activity at just seven sites
- concentration that completely inhibited the band corresponding to the MW of FAAH [10]: 10 µM

Source: publication PMC7161550 (British Journal of Pharmacology, 2020)
